Series [1] in a line: Metabolic stability of human liver microsomes assessed as compound metabolized at 5 uM after 15 mins. Type of series: ADME, Microsome. As to conditions: read-out: Drug metabolism. The method in brief: (§1)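 Test compound at 5 μM incubated 15 min with rat or human liver microsomes; read-out is percent of compound metabolized.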
For orientation: Microsomes from liver hold many membrane-bound enzymes, among them those of drug oxidation.

In series [2] the target is T1, Metabotropic glutamate receptor 2 (Homo sapiens, UniProt Q14416). The series is described as follows: Agonist activity at human mGlu 2 expressed in CHO cells by PAM assay relative to glutamate. Type of series: functional, cell-based. The method in brief:
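The assay measured [35S]GTPγS binding to membranes from CHO cells expressing human mGluR2. Cells were butyrate-stimulated (5 mM, 24 h) before membranes were prepared. Membranes were preincubated for 30 min at 30 °C in HEPES pH 7.4 buffer (NaCl, MgCl2, 50 μM GDP) with compound (0.3 nM–50 μM, 11 concentrations) plus EC25 glutamate. [35S]GTPγS (0.1 nM final) was then added for 30 min at 30 °C. Bound label was collected by filtration and counted. Runs were done at least in triplicate with duplicate points, and a four-parameter logistic fit gave the values.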
Target sequence in this assay (Q14416 19-872 limits assumed): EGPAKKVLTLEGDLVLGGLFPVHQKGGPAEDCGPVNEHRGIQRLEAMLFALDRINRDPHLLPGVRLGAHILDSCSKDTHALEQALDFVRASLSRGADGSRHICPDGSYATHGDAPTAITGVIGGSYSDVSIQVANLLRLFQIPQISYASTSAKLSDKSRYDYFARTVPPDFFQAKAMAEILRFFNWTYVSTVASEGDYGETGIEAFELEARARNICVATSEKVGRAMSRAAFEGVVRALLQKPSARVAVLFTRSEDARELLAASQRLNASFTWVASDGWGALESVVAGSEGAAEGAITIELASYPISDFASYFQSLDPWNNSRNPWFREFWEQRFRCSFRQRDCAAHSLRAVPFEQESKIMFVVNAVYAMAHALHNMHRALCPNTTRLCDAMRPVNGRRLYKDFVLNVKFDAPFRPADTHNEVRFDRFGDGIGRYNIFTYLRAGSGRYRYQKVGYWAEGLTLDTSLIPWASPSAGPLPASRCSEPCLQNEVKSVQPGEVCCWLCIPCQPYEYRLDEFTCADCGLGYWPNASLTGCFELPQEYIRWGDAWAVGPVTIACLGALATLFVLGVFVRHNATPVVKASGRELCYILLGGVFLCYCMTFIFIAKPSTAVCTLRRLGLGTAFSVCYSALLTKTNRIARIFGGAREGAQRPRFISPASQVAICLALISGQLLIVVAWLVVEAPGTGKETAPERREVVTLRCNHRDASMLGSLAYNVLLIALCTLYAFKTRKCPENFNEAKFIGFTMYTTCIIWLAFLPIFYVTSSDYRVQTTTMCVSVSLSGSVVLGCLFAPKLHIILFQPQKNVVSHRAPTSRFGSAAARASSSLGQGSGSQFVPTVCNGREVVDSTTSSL

Series [3] addresses T1, Metabotropic glutamate receptor 2. The series is described as follows: Agonist activity at human mGlu 2 expressed in CHO cells assessed as [35S]GTPgammaS binding by liquid scintillation analysis. Type of series: functional, cell-based. The method in brief: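 Membranes from butyrate-stimulated (5 mM, 24 h) CHO cells expressing human mGlu2. Preincubated 30 min at 30 °C in HEPES pH 7.4 with NaCl, MgCl2, 50 μM GDP and saponin; modulator 0.3 nM–50 μM, no added glutamate. [35S]GTPγS 0.1 nM final, 30 min at 30 °C, filtered, scintillation counted. Nonspecific binding defined with cold GTP; 11 concentrations in duplicate, ≥3 curves.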
Target sequence in this assay (Q14416 whole entry): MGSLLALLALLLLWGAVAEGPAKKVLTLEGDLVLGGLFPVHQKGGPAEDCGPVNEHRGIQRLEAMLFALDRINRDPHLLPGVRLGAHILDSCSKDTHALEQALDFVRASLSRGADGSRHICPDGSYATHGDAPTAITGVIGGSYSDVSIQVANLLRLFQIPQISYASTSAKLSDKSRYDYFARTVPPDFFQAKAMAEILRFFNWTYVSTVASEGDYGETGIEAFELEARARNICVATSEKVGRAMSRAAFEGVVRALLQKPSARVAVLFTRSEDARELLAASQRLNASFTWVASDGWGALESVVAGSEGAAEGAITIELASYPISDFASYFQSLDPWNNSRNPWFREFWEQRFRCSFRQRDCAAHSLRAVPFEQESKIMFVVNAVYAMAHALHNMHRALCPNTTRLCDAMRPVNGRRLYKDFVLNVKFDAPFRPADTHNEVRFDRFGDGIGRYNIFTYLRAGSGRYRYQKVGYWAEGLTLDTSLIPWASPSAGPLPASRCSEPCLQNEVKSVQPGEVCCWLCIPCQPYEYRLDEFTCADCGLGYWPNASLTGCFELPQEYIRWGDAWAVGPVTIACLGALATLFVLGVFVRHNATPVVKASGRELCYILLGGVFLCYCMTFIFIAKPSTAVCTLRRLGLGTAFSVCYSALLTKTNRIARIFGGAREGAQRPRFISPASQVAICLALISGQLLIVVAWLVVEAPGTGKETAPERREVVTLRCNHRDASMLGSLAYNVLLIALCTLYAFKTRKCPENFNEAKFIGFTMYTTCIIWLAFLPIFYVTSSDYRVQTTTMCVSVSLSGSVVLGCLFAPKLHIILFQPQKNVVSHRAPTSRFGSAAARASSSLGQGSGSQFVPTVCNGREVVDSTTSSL

Series [4] is described as follows: Metabolic stability of Sprague-Dawley rat liver microsomes assessed as compound metabolized at 5 uM after 15 mins. Format: ADME, Microsome. As to conditions: read-out: Drug metabolism. The method in brief: as §1
A short description of series [5]: Ratio of drug level in brain to plasma of Sprague-Dawley rat at 10 mg/kg, sc after 2 hrs. As to conditions: read-out: BPR. On the set-up: dose 10 mg/kg, route subcutaneous. Type of series: ADME, organism-based. The method in brief:
(§2)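 Male Sprague−Dawley rats given 10 mg/kg subcutaneously, vehicle 20% HP-β-CD at pH 4. Plasma (ng/mL) and brain (ng/g) drug levels determined at the listed post-dose time; B/P ratio derived from them. Values are geometric means of at least two runs ± SEM.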

The nature of series [6]: Ratio of drug level in brain to plasma of Sprague-Dawley rat at 10 mg/kg, sc after 4 hrs. Type of series: ADME, organism-based. On the set-up: dose 10 mg/kg, route subcutaneous. Conditions: brain and plasma, read-out: BPR. The method in brief:
as §2

A short description of series [7]: Ratio of drug level in brain to plasma of Sprague-Dawley rat at 10 mg/kg, sc after 1 hr. Format: ADME, organism-based. Also on record: dose 10 mg/kg, route subcutaneous. Conditions: read-out: BPR. The method in brief:
as §2

Series [8] in a line: Plasma concentration in Sprague-Dawley rat at 10 mg/kg, sc after 1 hr. Type of series: ADME, organism-based. On the set-up: dose 10 mg/kg, route subcutaneous. The method in brief:
as §2

Series [9] in a line: Plasma concentration in Sprague-Dawley rat at 10 mg/kg, sc after 4 hrs. Format: ADME, organism-based. Also on record: dose 10 mg/kg, route subcutaneous. The method in brief:
as §2

Series [10] is described as follows: Drug uptake in Sprague-Dawley rat brain at 10 mg/kg, sc after 2 hrs. Format: ADME, organism-based. On the set-up: dose 10 mg/kg, route subcutaneous. As to conditions: read-out: Drug uptake. The method in brief:
(§3)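 Brain exposure in male Sprague-Dawley rats after a 10 mg/kg subcutaneous dose, vehicle 20% HP-β-CD at pH 4. Brain level measured in ng/g alongside plasma in ng/mL; geometric mean of at least two runs ± SEM.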

A short description of series [11]: Drug uptake in Sprague-Dawley rat brain at 10 mg/kg, sc after 1 hr. Format: ADME, organism-based. Also on record: dose 10 mg/kg, route subcutaneous. As to conditions: read-out: Drug uptake. The method in brief: as §3
Series [12] can be described thus: Drug uptake in Sprague-Dawley rat brain at 10 mg/kg, sc after 4 hrs. Type of series: ADME, organism-based. On the set-up: dose 10 mg/kg, route subcutaneous. As to conditions: read-out: Drug uptake. The method in brief:
as §3

Series [13] is described as follows: Plasma concentration in Sprague-Dawley rat at 10 mg/kg, sc after 2 hrs. Type of series: ADME, organism-based. On the set-up: dose 10 mg/kg, route subcutaneous. The method in brief:
as §2

As for `Cn1ccc2cc(-c3ccn4c(CC(F)(F)F)cnc4c3C#N)cc(Cl)c21`, the metabolised at 0.25 h, 5 µM in series [1] was determined as 51%; in [4] it was 62%. This molecule displayed a maximal effect (Emax) in series [2] of 184%. Besides, the 50% effective concentration (EC50) in series [3] amounted to 120 nM.

Turning to `N#Cc1c(-c2ccc(OC3CCOCC3)c(Cl)c2)ccn2c(CC(F)(F)F)cnc12`, the figures for the metabolised at 0.25 h, 5 µM in [1] and in series [4] were 29% and 50%, respectively. This molecule also came in with an Emax in series [2] of 173%. Also, the concentration giving a half-maximal response (EC50) in [3] amounted to 617 nM.

In the case of `FC(F)(F)Cc1cnc2c(Cl)c(-c3cc(Cl)c4c(ccn4CC4CC4)c3)ccn12`, the metabolised at 0.25 h, 5 µM amounted to 1% in series [1] and 70% in [4]. The maximal response (Emax) in [2] amounted to 193%.

In series [2], `N#Cc1c(-c2ccc3c(c2)OCCNC3)ccn2c(CC(F)(F)F)cnc12` displayed a maximal effect (Emax) of 105%.

`O[C@H]1CC[C@H](Nc2ccc(-c3ccn4c(CC(F)(F)F)cnc4c3Cl)cc2Cl)CC1`: the Kp at 2 h in series [5] is 1. In addition, in series [6], the Kp at 4 h amounted to 0.7. Also, the Kp at 1 h in [7] was determined as 0.5. Besides, the metabolised at 0.25 h, 5 µM is 16% in [1] and 15% in series [4]. Besides, the results for the concentration at 1 h in series [8] and in series [11] were 2140 ng/mL and 1000 ng/g, respectively. Moreover, the concentration at 4 h in series [9] was determined as 708 ng/mL; in [12], 485 ng/g. For the same molecule, the maximal response (Emax) in series [2] worked out at 293%. Besides, the concentration at 2 h came to 1220 ng/g in series [10] and 1280 ng/mL in series [13]. Moreover, in [3], the EC50 stood at 150 nM.

For the molecule `N#Cc1c(-c2ccc3c(ccn3CC3CC3)c2)ccn2c(CC(F)(F)F)cnc12`, the metabolised at 0.25 h, 5 µM in series [1] was determined as 24%; in [4] it was 40%. Further, the Emax in series [2] amounted to 230%. Moreover, the EC50 in [3] was 190 nM.

For the molecule `N#Cc1c(-c2ccc(NC3CCOCC3)c(Cl)c2)ccn2c(CC(F)(F)F)cnc12`, the metabolised at 0.25 h, 5 µM in [1] stood at 21%; in [4] it was 36%. In series [2], this molecule came in with a maximal effect (Emax) of 307%.

A word on the Emax: it is the size of the effect at its maximum, as opposed to the concentration needed. As usually defined, the EC50 is the concentration giving half of the maximal effect.

The values are drawn from ChEMBL document CHEMBL2150909, “Imidazo[1,2-a]pyridines: orally active positive allosteric modulators of the metabotropic glutamate 2 receptor” (J Med Chem, 2012).
